Results of several laboratories.
Lines come from different studies, so protocols differ. Values after ≈ are worked out from the molar mass of the structure shown.
Organism: Lodderomyces parapsilosis
Observed: microbial growth
Technique: broth dilution

`C[C@@H]1[C@H](O)[C@@H](C)/C=C/C=C/C=C/C=C/C=C/C=C/C=C/[C@H](O[C@@H]2O[C@H](C)[C@@H](O)[C@H](N)[C@@H]2O)C[C@@H]2O[C@](O)(C[C@@H](O)C[C@@H](O)[C@H](O)CC[C@@H](O)C[C@@H](O)CC(=O)O[C@H]1C)C[C@H](O)[C@H]2C(=O)O` has an MIC of 0.5 µg/mL (≈ 0.541 µM) (ATCC22019).
`OC(Cn1cncn1)(Cn1cncn1)c1ccc(F)cc1F` gave an MIC of 50 µg/mL (≈ 163 µM) (ATCC22019; 48 h).
For `CCCCCN1CCN(CC(O)(Cn2cncn2)c2ccc(F)cc2F)CC1` (stereo not drawn), the MIC was 15.6 µg/mL (≈ 39.6 µM) (ATCC22019; 48 h).
`OC(Cn1cncn1)(Cn1cncn1)c1ccc(F)cc1F` gave an MIC of 1 µg/mL (≈ 3.27 µM) (ATCC22019).
`O=C1/C(=C/c2cc(O)c(O)c(O)c2)Oc2ccccc21` gave an MIC of 8 µg/mL (≈ 29.6 µM).
With `CCCCCN1CCNCC1` the MIC was over 31.3 µg/mL (ATCC22019; 48 h).
The MIC of `CCCCNS(=O)(=O)c1ccc(-c2ccc3oc(C(=O)c4cc(O)c(O)c(O)c4)cc3c2)cc1` is reported as 8 to 16 µg/mL (≈ 16.6 to 33.2 µM).
With `CN1CCN(CC(O)(Cn2cncn2)c2ccc(F)cc2F)CC1` (stereo not drawn) the MIC was 0.975 µg/mL (≈ 2.89 µM) (ATCC22019; 48 h).
For `C[C@@H]1[C@H](O)[C@@H](C)/C=C/C=C/C=C/C=C/C=C/C=C/C=C/[C@H](O[C@@H]2O[C@H](C)[C@@H](O)[C@H](N)[C@@H]2O)C[C@@H]2O[C@](O)(C[C@@H](O)C[C@@H](O)[C@H](O)CC[C@@H](O)C[C@@H](O)CC(=O)O[C@H]1C)C[C@H](O)[C@H]2C(=O)O`, the MIC was 0.25 µg/mL (≈ 0.271 µM).
